Results on one molecule are retold here after ChEMBL document CHEMBL4813940, “Design, synthesis and biological evaluation of novel benzoxaborole derivatives as potent PDE4 inhibitors for topical treatment of atopic dermatitis” (Eur J Med Chem, 2021).

Series [1] can be described thus: Phototoxicity in albino guinea pig assessed as erythema and edema topical treatment irradiated with 4.2 mw/cm2 UVA for 40 mins and measured after 72 hrs day of light irradiation by H and E staining based microscopic analysis. Set-up: species or system Cavia porcellus. The conditions noted are these: topical_or_ocular. The gist of the method: (§1)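 Albino guinea pigs (250–300 g) were randomized into 5 groups. Four 2 cm × 2 cm depilated areas beside the spine were prepared 24 h before dosing, and 0.2 mL of test substance was applied. Animals were restrained and exposed to UVA for 40 min. Erythema, eschar and oedema were scored visually at 1, 24, 48 and 72 h. Skin taken at 72 h was formalin-fixed, H&E-stained and read by a pathologist.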

Series [2] can be described thus: Phototoxicity in albino guinea pig assessed as infiltration of inflammatory cells at 10 mg/kg topical treatment irradiated with 4.2 mw/cm2 UVA for 40 mins and measured after 24 hrs day of light irradiation by H and E staining based microscopic analysis. The series is classed as organism-based, Cavia porcellus. The conditions noted are these: in vivo, topical_or_ocular, in the assay text read “72 hrs” for “24 hrs”. The gist of the method: as §1

Series [3] is described as follows: Phototoxicity in albino guinea pig assessed as erythema and edema topical treatment irradiated with 4.2 mw/cm2 UVA for 40 mins and measured after 24 hrs day of light irradiation by H and E staining based microscopic analysis. The note with it: topical_or_ocular. Set-up: species or system Cavia porcellus. Put shortly:
as §1

The nature of series [4]: Phototoxicity in albino guinea pig assessed as necrosis at 10 mg/kg topical treatment irradiated with 4.2 mw/cm2 UVA for 40 mins and measured after 24 hrs day of light irradiation by H and E staining based microscopic analysis. The series is classed as organism-based, Cavia porcellus. The note with it: in vivo, topical_or_ocular, in the assay text read “72 hrs” for “24 hrs”. The gist of the method:
as §1

Consider `COc1c2occc2cc2ccc(=O)oc12` [METHOXSALEN], for which the Activity entry in series [1] is given as “Non-Toxic”; in series [2], “Toxic”; in series [3], “Toxic”; in series [4] it was “Toxic”.
